The values below come from ChEMBL document CHEMBL4014337, “Antimalarial Inhibitors Targeting Serine Hydroxymethyltransferase (SHMT) with in Vivo Efficacy and Analysis of their Binding Mode Based on X-ray Cocrystal Structures” (J Med Chem, 2017).

The nature of data set [1]: Partition coefficient, logD of compound at pH 7.4 by HPLC analysis. The format is physicochemical. Conditions: octanol/water. In outline:
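logD at pH 7.4 measured by HPLC.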

Data set [2] can be described thus: Kinetic solubility of the compound in pH 6.5 phosphate buffer after 30 mins by nephelometry. It counts as physicochemical. The note with it: pH 6.5, 0.5 h.
Data set [3] in a line: Kinetic solubility of the compound in pH 2 HCl after 30 mins by nephelometry. It counts as physicochemical. The note with it: buffer, pH 2, 0.5 h.
Data set [4] can be described thus: Cytotoxicity against human HepG2 cells after 72 hrs by CyQuant-Direct reagent based fluorescence assay. It counts as cell-based.
Another data set has as its system Salmonella typhimurium. Briefly: Mutagenicity in Salmonella typhimurium TA98 assessed as increase in number of revertant colonies at 1250 to 5000 ug/ml in absence of ariclor-induced rat liver S9 fraction by Ames test relative to control. The format is toxicity. The note with it: salmonella enterica subsp. enterica serovar typhimurium. In outline:
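Ames plate incorporation test run in two independent experiments across five Salmonella strains, with and without metabolic activation. Revertant colonies were counted per plate and compared with concurrent vehicle controls. A reproducible increase of ≥2-fold in revertant colony number over vehicle control was scored as evidence of mutagenicity.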
For orientation: The Ames test uses bacterial strains that need an amino acid and regain growth without it when mutated back.

As usually defined, the logD is the decadic logarithm of the distribution of all forms, ionised or not, between an organic phase and buffer at a given pH. A higher logD goes with higher lipophilicity. With `Cc1[nH]nc2c1C(c1cc(-c3cccc(C(=O)O)c3)cc(C(F)(F)F)c1)(C(C)C)C(C#N)=C(N)O2` (racemic), in data set [1], the logD was 1.8.

On to `Cc1[nH]nc2c1C(c1cc(N3CC4CCCC4C3)cc(C(F)(F)F)c1)(C(C)C)C(C#N)=C(N)O2` (racemic), for which the Kinetic_solubility result in data set [2] and in data set [3] was “Soluble” throughout.

As for `Cc1[nH]nc2c1C(c1cc(F)cc(-c3ccncc3)c1)(C(C)C)C(C#N)=C(N)O2` (racemic), the Kinetic_solubility entry in data set [2] and in data set [3] was “Soluble” in each case.

The molecule `Cc1[nH]nc2c1C(c1cc(F)cc(N3CCC(C(=O)O)CC3)c1)(C(C)C)C(C#N)=C(N)O2` (racemic) gave a logD in data set [1] of 1.2.

The IC20 is the concentration needed for an effect of 20%. Take `Cc1[nH]nc2c1C(c1cc(-c3cccnc3)cc(C(F)(F)F)c1)(C(C)C)C(C#N)=C(N)O2` (racemic): in data set [4], the 20% effect level (IC20 at 72 h) was put at 18.9 µM.

Take `Cc1[nH]nc2c1C(c1cc(F)cc(N3CCOCC3)c1)(C(C)C)C(C#N)=C(N)O2` (racemic): the Kinetic_solubility result in data set [2] and in data set [3] was “Soluble” throughout.

Molecule `Cc1[nH]nc2c1C(c1cc(N3CCC(C(=O)O)CC3)cc(C(F)(F)F)c1)(C(C)C)C(C#N)=C(N)O2` (racemic) had a logD in data set [1] of 1.6. In addition, the Kinetic_solubility entry in data set [2] and in data set [3] was “Soluble” in each case.

In data set [1], `Cc1[nH]nc2c1C(c1cc(C#N)cc(-c3cccc(C(=O)O)c3)c1)(C(C)C)C(C#N)=C(N)O2` (racemic) gave a logD of 1.4.

As for `Cc1[nH]nc2c1C(c1cc(F)cc(-c3cccc(C(=O)O)c3)c1)(C(C)C)C(C#N)=C(N)O2` (racemic), the logD in data set [1] worked out at 1.5. In the data set with Salmonella typhimurium, the “fold change (FC)” value is on record as “>= 2”. The Kinetic_solubility entry in data set [2] and in data set [3] was “Soluble” in each case.

With `Cc1[nH]nc2c1C(c1cc(N3CCS(=O)(=O)CC3)cc(C(F)(F)F)c1)(C(C)C)C(C#N)=C(N)O2` (racemic), the Kinetic_solubility result in data set [2] and in data set [3] was “Soluble” each time.

With `COc1ccc(-c2cc(C(F)(F)F)cc(C3(C(C)C)C(C#N)=C(N)Oc4n[nH]c(C)c43)c2)cc1C(=O)O` (racemic), the logD in data set [1] is 1.7. Also, the Kinetic_solubility entry in data set [2] and in data set [3] was “Soluble” throughout.
